Tested on: MS2 coat protein
Test: apparent Kd, MS2 coat protein; higher = weaker binding; RNA-MaP array; FMN 200 µM where present
Procedure, shortened: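 Binding was read on Illumina sequencing-chip clusters where stalled E. coli RNA polymerase had transcribed each design. A titration of SNAP-549-labelled MS2 coat protein began at 0.7 or 1.5 nM and doubled to 3 µM, once without ligand and once with constant ligand, in 100 mM Tris-HCl pH 7.5, 80 mM KCl, 4 mM MgCl2, BSA, DTT, yeast tRNA and Tween-20. The apparent Kd is the median of filtered per-cluster binding-curve fits, based on green signal normalised to red-channel RNA signal and control-cluster median Fmax.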

[1] = designed as: OFF switch for flavin mononucleotide, no ligand
[2] = ligand present: flavin mononucleotide, designed as: OFF switch for flavin mononucleotide
[3] = designed as: ON switch for flavin mononucleotide, no ligand
[4] = ligand present: flavin mononucleotide, designed as: ON switch for flavin mononucleotide

Row | Sequence | apparent Kd [1] | apparent Kd [2] | apparent Kd [3] | apparent Kd [4]
1 | AUCAGCUCGUCAGGAUAUACAUCACUGCUUCGGCAGUGUGGUAAGAUCACAUGAGGAUCACCCAUGUAGAAGGGACGAGCUGAU | 13.9 nM | 217 nM |  | 
2 | UCGCCAGGUACAGGAUAUGUGGAUCGGUCAAGUAACUCGCCGAACAUGAGGAUCACCCAUGUAUCACAGAAGGGUGCCUCAAAG |  |  | 223 nM | 10.8 nM
3 | GUGCUACAGCGGCGCACGAGACAUGAGGAUCACCCAUGUGACAGAAGGGACUUGUUAAAGGUAGGUCAGGAUAUGUCUUAAAAG |  |  | 291 nM | 81.4 nM
4 | ACGUUACAUGAGGAUCACCCAUGUGAGGAUAUGGUGCGGUAGUGUCCUGUCGCGUACUCCAGAAGGCGCGGGUG | 204 nM | 147 nM |  | 
5 | UUUGCAUUCCGAGGAUAUUCAUUUAUUGUCUUCACAUGAGGAUCACCCAUGUGGCGCUUGCGCCGGGAGAAGGCGGUUUGCUUU |  |  | 21.7 nM | 24.9 nM
6 | UAGAAGUCAGGAUAUGCUGCUCGUCACUUGCGUGAUGAGUAGCAGAAGGGACAUGAGGAUCACCCAUGUAAAGC | 48.8 nM | 54.3 nM |  | 
7 | ACCGACACUUACAUGAGGAUCACCCAUGUGUGUAAUCGGACACAGGAUAUCCAUGGUAAGUAUCGGGAGAAGGGUGGAAAGAAA |  |  | 88.9 nM | 233 nM
8 | GCCAGGAUGUGAGGAUAUGCUGAGGAUAACUCAGCAGAAGGCACAUGAGGAUCACCCAUGUAAACCUAUAAUAAAUACCCUGGC | 12.1 nM | 24.4 nM |  | 
9 | UAAUAAUUAUGAGGAUAUAUACAACAUGAGGAUCACCCAUGUACCCAUGUAGUAGAAGGCAUAUUUUUAUUUAAUAAUAUAACU |  |  | 60.4 nM | 27.6 nM
10 | AUAAUGAGAGGAUAUACAUGAGGAUCACCCAUGUUAUUAUCACGGCGUGCUCCAUUACGUAGAAGGCUCAUUUA | 117 nM | 35.2 nM |  | 
11 | UUGAGGUCAGGAUAUGCAUGGCGGGACUUGCGUCGUGGCGUGGAGAAGGGACAUGAGGAUCACCCAUGUGGAGU | 93.1 nM | 53.4 nM |  | 
12 | AUGGUGACGUAGAAGGGUGACAUGAGGAUCACCCAUGUGCCGAUAUUUUUCGAAAUAUGUCGGCCACAGGAUAUACGUGCCAUC |  |  | 68.7 nM | 136 nM
13 | AGUGCUAUGUAGAAGGCAGAUCUGAUUCAGAUCUGAGGAUAUACAUGAGGAUCACCCAUGUUAUGCACCAGCACGAGAGUGCAA | 8.2 nM | 17.5 nM |  | 
14 | CAGGUAGACUGAGGAUAUACAAUAAACAGCUAGUCUAUCUAGCUGCCGACAUGAGGAUCACCCAUGUAGAAGGCAGUCUGCCUG | 18.5 nM | 40 nM |  | 
15 | AGGUAAGAGUUAAUUGUGACGGUGAGAAGGCAAUAGGUUGUGAUUAACAUGAGGAUCACCCAUGUUGAGGAUAUCACCACCUAC | 14.3 nM | 80.8 nM |  | 
16 | UGCAGGUGAGGAUAUGCGGGCGAGCUAACAUAAGCAUCGAAGCAGAAGGCACAUGAGGAUCACCCAUGUAGUCC | 18.9 nM | 28 nM |  | 
17 | AGCUAGUCAGGAUAUACGAACAUGUCAAAAGACGUGAAAGGACAUGAGGAUCACCCAUGUAGAAGGGACUAGCA | 21.4 nM | 46.9 nM |  | 
18 | CUCUUGUUAGGAUAUCAAACCGGCAGCGGAGCCGCCGGAAGUGAGAAGGGACAUGAGGAUCACCCAUGUAAGAA | 81.6 nM | 256 nM |  | 
19 | CUUUCGUGAGGAUAUCAGUAGUAAAUAAAUAAAAUUACUACUGAGAAGGCACAUGAGGAUCACCCAUGUUCCUC | 23.6 nM | 144 nM |  | 
20 | UCAAUUCUGACAUCCUUAUUACAUGAGGAUCACCCAUGUUGUGAGGAUAUCCCAACCCACGGUCAGGAGAAGGCACAUAGAGGG | 5.5 nM | 5.9 nM |  | 
21 | CUAUGCGGAAUAGGAUAUUCAUUCAUGAGGAUAGAAGAAGGGUUACAUGAGGAUCACCCAUGUAUGCACAUGAGGAUCCCUUAG | 247 nM | 260 nM |  | 
22 | GCAAAGCCUGACAUGAGGAUCACCCAUGUUAGAUUGUUAUGUCAGGAUAUUGUCUAGCAACUAGACAAGAAGGGAUGCUCUGCC |  |  | 377 nM | 194 nM
23 | GGGUACAUCGGAGGAUAUCAUGUAAAUACAUGAGGAUCACCCAUGUCGAUGGAGACAUCGGAGAUUGAGAAGGCAGAUGUACCG |  |  | 333 nM | 18.1 nM
24 | AUGGUUGUCGUAGGAUAUGUAGGAUAUUCCUACAUGAGGAUCACCCAUGUUCGCAUGGAAGAAGGACAGAAGGACGAUGACCAC |  |  | 1480 nM | 9.4 nM

Row | Sequence | apparent Kd [1] | apparent Kd [2] | apparent Kd [3] | apparent Kd [4]
25 | GCAGCGCCUGACAUGAGGAUCACCCAUGUUAGAUUGUUAAGUCAGGAUAUAGUCUAGAAACUAGACUAGAAGGGAUUUGCUGCU |  |  | 9.08 nM | 6.83 nM
26 | UCCUACAUGGGAGGAUAUGGGAUGAUAACAUGAGGAUCACCCAUGUUAAAGAUGCCGAGAGGCAACUAGAAGGCCCAUGUAGGU |  |  | 434 nM | 70.3 nM
27 | GUUACAUGAGGAUCACCCAUGUAUGUGUGGGAGUAAGUGUCUUAGGAUAUCUAUUAUUUAAUGUAAGAGAAGGAAGAUUGUUGU |  |  | 113 nM | 124 nM
28 | UCGCUGCGAGGAUAUACGUGCGCGCGCGCGCGCGCGCGCGUACAUGAGGAUCACCCAUGUAGAAGGCGCUCUGC | 39.7 nM | 36.6 nM |  | 
29 | AUGAGAAAAGCAGGAUAUCUAUUGUCUCAGAAACAUGAGGAUCACCCAUGUAGAGAAGGGCUAAGACUGACUCUUCGGAGUUGA | 10.6 nM | 9.46 nM |  | 
30 | UUGCGGUAGGAGAAGGACAGAGGCGGAAACACAAACAUGAGGAUCACCCAUGUAGGAUAUCCUACCUAACGCGGACUCCUCCAG | 6.3 nM | 8.88 nM |  | 
31 | UUUACUUACGAAGGAUAUGGAUACAUGAGGAUCACCCAUGUAUGUAUGAUGAUCUAGUAGUUGGGCCAGAAGGUCGUGAUUAUU | 16.9 nM | 21.8 nM |  | 
32 | AAAAAACAUGAGGAUCACCCAUGUGAGGAUAUCGAGAAGAAGAAGAAGAAGAAGAGAACGAGAAGGCACAAAAA | 47.4 nM | 51.5 nM |  | 
33 | CUGUGACGGUGCGCAAGUGGACGUAGAAGGGUCACAUGAGGAUCACCCAUGUGGGCCUGCGAGUGACAGGAUAUACGUUCGUGC | 15 nM | 57 nM |  | 
34 | AAUGGGCAGCAGAAGGCAUGUCUACGGACAUGAGGAUCACCCAUGUAGUGAAGCCGAAAGGCGCAUGAGGAUAUGCUGCCCUAA |  |  | 131 nM | 8.45 nM
35 | CUUGUUUAUGUAGGAUAUGCCUGGCGUGCCUUUGCAGAAGGACAUGAGGAUCACCCAUGUAACAUGAGGCUCCACCUUGUCGCC | 143 nM | 141 nM |  | 
36 | AGGGUGGGCUCAGGAUAUCAGGAAGGGAUGUGGACAUGAGGAUCACCCAUGUACCAGUGUUGUUAUGAGAAGGGAGAUAUUGUA |  |  | 16.7 nM | 13.5 nM
37 | AAUUAAUUAAUACAUGAGGAUCACCCAUGUAAUUAUUAGAUCAAGGAUAUCAGCUCGAUUAGAGCUGAGAAGGUGAUCACAUGU |  |  | 412 nM | 102 nM
38 | AUACGGGCUAACAUGAGGAUCACCCAUGUGUUAUACUUAAUAUAGGAUAUGUUUAUACUUUUUGGGCAGAAGGAUGGCCCGUAU |  |  | 53.5 nM | 44.9 nM
39 | AUUAUUUACAUAGGAUAUUGUUACAUGAGGAUCACCCAUGUUUUCAUGGUAUUAAUAUAUUAUUUCAAGAAGGAUGUUGUUACA |  |  | 32.2 nM | 19.6 nM
40 | CGCGGACAAGAGAAGGCCAGACCUUGGAACCUAAGGCACCGCUAGGCAUGGAGGAUAUCUUGACAUGAGGAUCACCCAUGUACA |  |  | 109 nM | 40.9 nM
41 | GCGCGCGCAGGAUAUACAUGAGGAUCACCCAUGUAGCGCGCGCGUAUUUGUGUGUGUUGUAGAAGGGUGUGUGU | 20 nM | 18.2 nM |  | 
42 | CAAUUUAUGUCAGGAUAUACAAUACAAUGAUUAGUAGAAGGGAUUAAUACAUGAGGAUCACCCAUGUCAUGUGUCAUCGUGCCC | 24 nM | 20.7 nM |  | 
43 | CUUUUGUGAGGAUAUUAGUAGUAAACAAACAAAAUUAUUACUGAGAAGGCACAUGAGGAUCACCCAUGUUCCUC | 39.7 nM | 637 nM |  | 
44 | GCGUAACAUGAGGAUCACCCAUGUACCCGAGAAUUCGGGUGUAGAAGGGUGACCGGUCGUUUGGCACAGGAUAUACACGCUGUG |  |  | 37.1 nM | 11.5 nM
45 | GUGUACAGAGGAUAUACAUAAGCUAGGAAACUAGCAACCUCACAUGAGGAUCACCCAUGUAGAAGGCUGUACAC | 189 nM | 59.6 nM |  | 
46 | GUGUACAGAGGAUAUACUGGAGCUAGGAAACUAGCAACCUCACAUGAGGAUCACCCAUGUAGAAGGCUGUACAC | 402 nM | 25.8 nM |  | 
47 | UCUACGCGAAUCAAGAUGGAUAGAACAUGAGGAUCACCCAUGUAGGAUAUGCUACACAAAGUGUAGCAGAAGGACAAGCGUAGA | 25.1 nM | 35.7 nM |  | 
48 | GCCGGAGCAGGAUAUCUAAUAUAUCACAUGAGGAUCACCCAUGUCCAGCGAAAGCUGGAGGGAGAAGGGCUCUGGC | 164 nM | 44.4 nM |  | 

Source: the EternaBench riboswitch data
